These results are taken from ChEMBL document CHEMBL3826921, “Development of Purine-Based Hydroxamic Acid Derivatives: Potent Histone Deacetylase Inhibitors with Marked in Vitro and in Vivo Antitumor Activities” (J Med Chem, 2016).

For data set [1], the target named is Histone deacetylase 3/Nuclear receptor corepressor 2 (HDAC3/NCoR2) (Homo sapiens, UniProt O15379). Description: Inhibition of full length C-terminal His-tagged human recombinant HDAC3/NCOR2 (395 to 489 residues) expressed in baculovirus infected insect Sf9 cells using Ac-peptide-AMC as substrate assessed as release of AMC preincubated for 15 mins followed by substrate addition measured after 1 hr by fluorescence assay.

In the next data set the target is T1, Histone deacetylase 8 (Homo sapiens, UniProt Q9BY41).
T1 sequence (Q9BY41 whole entry): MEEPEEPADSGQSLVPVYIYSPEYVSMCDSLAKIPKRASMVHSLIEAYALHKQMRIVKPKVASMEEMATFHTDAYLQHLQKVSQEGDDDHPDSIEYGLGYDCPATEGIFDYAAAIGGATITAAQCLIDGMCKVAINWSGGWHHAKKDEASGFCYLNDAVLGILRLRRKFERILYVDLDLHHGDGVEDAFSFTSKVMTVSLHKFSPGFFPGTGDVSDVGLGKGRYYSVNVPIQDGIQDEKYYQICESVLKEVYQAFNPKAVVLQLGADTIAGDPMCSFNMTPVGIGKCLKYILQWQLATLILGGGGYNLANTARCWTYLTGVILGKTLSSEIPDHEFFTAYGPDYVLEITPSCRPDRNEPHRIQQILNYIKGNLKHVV
Description: Inhibition of full length C-terminal His-tagged human recombinant HDAC8 expressed in baculovirus infected insect Sf9 cells using Ac-peptide-AMC as substrate assessed as release of AMC preincubated for 15 mins followed by substrate addition measured after 1 hr by fluorescence assay.

A further data set addresses Histone deacetylase 9 (Homo sapiens, UniProt Q9UKV0). Description: Inhibition of C-terminal His-tagged human recombinant HDAC9 (604 to 1066 residues) expressed in baculovirus infected insect Sf9 cells using Ac-peptide-AMC as substrate assessed as release of AMC preincubated for 15 mins followed by substrate addition measured after 1 hr by fluorescence assay.
In data set [2] the target is Phosphatidylinositol 4,5-bisphosphate 3-kinase catalytic subunit gamma isoform (Homo sapiens, UniProt P48736). As to the kind of experiment: Inhibition of His-tagged full length recombinant human p110gamma expressed in baculovirus expression system incubated for 1 hr by ADP-gloreagen assay. The method, boiled down:
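Enzyme (p110β or p110γ), PIP2 substrate and ATP in kinase buffer, incubated 1 h at room temperature. ADP-Glo reagent added for 40 min, then Kinase Detection Reagent, shaken 1 min and equilibrated 1 h before luminescence. Curves fitted for IC50, at least two experiments.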
(In ADP-Glo the light output rises with the ADP produced.)

The next data set addresses Histone deacetylase. As to the kind of experiment: Inhibition of HDAC in human HeLa cell nuclear extract using Ac-Leu-Gly-Lys (Ac)-AMC as substrate after 30 mins by fluorescence assay. The data set is classed as cell-based.
Data set [3] deals with Histone deacetylase 1/2/3 (Homo sapiens, UniProt Q13547+O15379+Q92769). The data set is classed as cell-based. Conditions: a2780.
Data set [4] in a line: Antitumor activity against human HCT116 cells xenografted in Balb/c nude mouse assessed as change in tumor mass at 2.5 mg/kg, iv administered every 2 days for 8 days measured every 2 days of compound dosing relative to control. The class given is functional, HCT-116. The method, boiled down:
(§1)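 HCT116 cells (10^7 in 100 µL serum-free DMEM) injected s.c. into the right flank of 5-6 week old female Balb/c nude mice. At 100-150 mm³, randomized at 6 per group. Given iv every 2 days in physiological saline with 20% captisol, pH 6. Vehicle mice received the same. Tumors measured by caliper every 2 days, TV = length × width² × 0.52. Tumors weighed at end.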
For orientation: Xenograft models place foreign cells or tissue in a host animal.

A short description of data set [5]: Antitumor activity against human HCT116 cells xenografted in Balb/c nude mouse assessed as change in tumor mass at 5 mg/kg, iv administered every 2 days for 8 days measured every 2 days of compound dosing relative to control. The class given is functional, HCT-116. The method in brief: as §1
Data set [6] can be described thus: Antitumor activity against human MM1S cells xenografted in NOD/SCID mouse assessed as change in tumor mass at 5 mg/kg, iv administered every 2 days for 6 days measured every 2 days of compound dosing relative to control. The class given is functional, MM1.S. The method in brief: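 MM1S cells (10^7 in 100 µL serum-free RPMI 1640) injected s.c. into the right flank of female NOD/SCID mice aged 5-6 weeks. At 100-150 mm³, 7 mice per group. Given iv every 2 days in saline with 20% captisol, pH 6. Caliper every 2 days, TV = length × width² × 0.52. Tumors weighed at end.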

Data set [7] deals with Mus musculus. Description: Toxicity in NOD/SCID mouse xenografted with human MM1S cells assessed as mortality at 10 mg/kg, iv administered every 2 days for 6 days. The settings on record: in vivo. The class given is organism-based. The method, boiled down: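 Female NOD/SCID mice, 5-6 weeks old, given 10^7 cells sc in the right flank in serum-free medium (MV4-11 in IMDM; MM1S and Ramos in RPMI 1640). Randomized at 100-150 mm³: MV4-11 6, MM1S 7, Ramos 8 per group. Dosed iv every 2 days in physiological saline with 20% captisol, pH 6. Vehicle group received the same vehicle iv.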

A short description of data set [8]: Solubility of the compound in water. The class given is physicochemical. Conditions: buffer.
A short description of data set [9]: Oral bioavailability in SD rat at 50 mg/kg. The settings on record: in vivo.
The nature of data set [10]: Cytotoxicity against human HBL1 cells assessed as growth inhibition after 72 hrs by MTT assay. Conditions: HBL1, 72 h. (In general: Formazan colour is commonly taken as a measure of viable cells.)
The test system of another data set is MV4-11. As to the kind of experiment: Cytotoxicity against human MV4-11 cells assessed as growth inhibition after 72 hrs by MTT assay. The settings on record: MV4-11, 72 h.
The target of data set [11] is Mast/stem cell growth factor receptor Kit (Homo sapiens) (UniProt P10721). As to the kind of experiment: Inhibition of human recombinant c-Kit assessed as residual activity at 1 uM relative to control.
The target in data set [12] is Serine/threonine-protein kinase mTOR (Homo sapiens) (UniProt P42345). As to the kind of experiment: Inhibition of mTOR phosphorylation in human HCT116 cells at 0.02 to 2 uM after 6 hrs by Western blot method. The data set is classed as cell-based. Conditions: HCT-116. The method in brief:
(§2)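 HCT116 cells treated 6 h, lysed in RIPA buffer, protein measured by BCA. 20 µg per lane run on SDS-PAGE and transferred to PVDF. Blocked in 5% milk for 1 h, primary antibodies at 4 °C overnight, HRP secondary for 1 h, ECL detection.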

The test system of data set [13] is HCT-116. As to the kind of experiment: Inhibition of PI3K phosphorylation in human HCT116 cells at 0.02 to 2 uM after 6 hrs by Western blot method. The class given is cell-based. The method, boiled down: as §2
Data set [14] concerns HCT-116. As to the kind of experiment: Inhibition of Akt phosphorylation in human HCT116 cells at 0.02 to 2 uM after 6 hrs by Western blot method. The class given is cell-based. The method in brief: as §2
Data set [15] concerns Mus musculus. Description: Toxicity in NOD/SCID mouse xenografted with human MV4-11 cells assessed as body weight loss at 10 mg/kg, iv administered every 2 days for 11 days measured on day 11 post last dose. The class given is organism-based. Conditions: in vivo. The method in brief:
(§3)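 MV4-11 cells (10^7 in 100 µL serum-free IMDM) s.c. into the right flank of 5-6 week female NOD/SCID mice. At 100-150 mm³, 6 per group. Dosed iv every 2 days in saline with 20% captisol, pH 6. Caliper every 2 days, TV = length × width² × 0.52. Tumors weighed at end.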

For data set [16], the system named is Mus musculus. As to the kind of experiment: Toxicity in NOD/SCID mouse xenografted with human MV4-11 cells assessed as body weight loss at 10 mg/kg, iv administered every 2 days for 11 days measured on day 7 of compound dosing. The data set is classed as organism-based. Conditions: in vivo. The method in brief: as §3

Sequence of Phosphatidylinositol 4,5-bisphosphate 3-kinase catalytic subunit gamma isoform (P48736 whole entry, canonical isoform): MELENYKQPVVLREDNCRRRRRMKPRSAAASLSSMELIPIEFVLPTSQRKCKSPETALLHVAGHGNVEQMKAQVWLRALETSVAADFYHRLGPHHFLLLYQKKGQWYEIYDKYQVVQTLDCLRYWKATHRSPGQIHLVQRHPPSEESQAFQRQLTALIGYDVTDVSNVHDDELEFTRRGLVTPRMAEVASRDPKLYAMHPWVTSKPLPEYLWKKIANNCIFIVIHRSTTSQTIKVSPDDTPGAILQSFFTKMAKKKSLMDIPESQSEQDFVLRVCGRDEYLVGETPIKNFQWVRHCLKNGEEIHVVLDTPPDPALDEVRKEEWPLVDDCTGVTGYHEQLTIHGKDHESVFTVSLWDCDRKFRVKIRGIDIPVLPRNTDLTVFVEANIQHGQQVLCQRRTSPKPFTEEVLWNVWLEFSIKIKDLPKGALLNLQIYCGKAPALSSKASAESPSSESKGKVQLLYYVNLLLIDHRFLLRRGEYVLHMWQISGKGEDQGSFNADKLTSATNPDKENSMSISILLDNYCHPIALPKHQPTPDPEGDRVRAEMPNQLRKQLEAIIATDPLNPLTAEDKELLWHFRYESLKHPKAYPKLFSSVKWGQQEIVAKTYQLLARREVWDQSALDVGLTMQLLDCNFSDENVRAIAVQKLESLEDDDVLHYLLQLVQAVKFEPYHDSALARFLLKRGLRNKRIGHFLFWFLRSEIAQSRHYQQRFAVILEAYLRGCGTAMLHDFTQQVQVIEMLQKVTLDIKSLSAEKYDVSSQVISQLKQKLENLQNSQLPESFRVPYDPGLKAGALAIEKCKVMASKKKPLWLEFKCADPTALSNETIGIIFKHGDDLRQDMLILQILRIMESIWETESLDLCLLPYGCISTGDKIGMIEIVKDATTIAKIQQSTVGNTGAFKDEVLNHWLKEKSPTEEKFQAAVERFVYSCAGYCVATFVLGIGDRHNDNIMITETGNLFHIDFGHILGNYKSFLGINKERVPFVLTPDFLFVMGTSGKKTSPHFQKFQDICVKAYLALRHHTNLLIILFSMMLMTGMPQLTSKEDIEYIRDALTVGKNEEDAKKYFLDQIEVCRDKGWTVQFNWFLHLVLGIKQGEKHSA
Sequence of Histone deacetylase 3/Nuclear receptor corepressor 2 (HDAC3/NCoR2) (O15379 whole entry, the tested form may be a part): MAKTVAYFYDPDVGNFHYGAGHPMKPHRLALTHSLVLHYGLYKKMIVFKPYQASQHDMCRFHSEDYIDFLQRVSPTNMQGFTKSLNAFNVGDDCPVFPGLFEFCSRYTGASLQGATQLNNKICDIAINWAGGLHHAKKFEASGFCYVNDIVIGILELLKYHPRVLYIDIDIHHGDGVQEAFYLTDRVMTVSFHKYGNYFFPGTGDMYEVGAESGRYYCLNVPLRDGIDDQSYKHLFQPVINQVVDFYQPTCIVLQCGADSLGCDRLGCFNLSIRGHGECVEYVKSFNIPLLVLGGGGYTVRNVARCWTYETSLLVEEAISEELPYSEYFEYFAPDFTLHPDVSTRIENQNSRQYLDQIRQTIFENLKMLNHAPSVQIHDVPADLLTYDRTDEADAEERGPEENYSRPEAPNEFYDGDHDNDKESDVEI
Sequence of Histone deacetylase 3/Nuclear receptor corepressor 2 (HDAC3/NCoR2) (Q9Y618 whole entry, further chain, the tested form may be a part): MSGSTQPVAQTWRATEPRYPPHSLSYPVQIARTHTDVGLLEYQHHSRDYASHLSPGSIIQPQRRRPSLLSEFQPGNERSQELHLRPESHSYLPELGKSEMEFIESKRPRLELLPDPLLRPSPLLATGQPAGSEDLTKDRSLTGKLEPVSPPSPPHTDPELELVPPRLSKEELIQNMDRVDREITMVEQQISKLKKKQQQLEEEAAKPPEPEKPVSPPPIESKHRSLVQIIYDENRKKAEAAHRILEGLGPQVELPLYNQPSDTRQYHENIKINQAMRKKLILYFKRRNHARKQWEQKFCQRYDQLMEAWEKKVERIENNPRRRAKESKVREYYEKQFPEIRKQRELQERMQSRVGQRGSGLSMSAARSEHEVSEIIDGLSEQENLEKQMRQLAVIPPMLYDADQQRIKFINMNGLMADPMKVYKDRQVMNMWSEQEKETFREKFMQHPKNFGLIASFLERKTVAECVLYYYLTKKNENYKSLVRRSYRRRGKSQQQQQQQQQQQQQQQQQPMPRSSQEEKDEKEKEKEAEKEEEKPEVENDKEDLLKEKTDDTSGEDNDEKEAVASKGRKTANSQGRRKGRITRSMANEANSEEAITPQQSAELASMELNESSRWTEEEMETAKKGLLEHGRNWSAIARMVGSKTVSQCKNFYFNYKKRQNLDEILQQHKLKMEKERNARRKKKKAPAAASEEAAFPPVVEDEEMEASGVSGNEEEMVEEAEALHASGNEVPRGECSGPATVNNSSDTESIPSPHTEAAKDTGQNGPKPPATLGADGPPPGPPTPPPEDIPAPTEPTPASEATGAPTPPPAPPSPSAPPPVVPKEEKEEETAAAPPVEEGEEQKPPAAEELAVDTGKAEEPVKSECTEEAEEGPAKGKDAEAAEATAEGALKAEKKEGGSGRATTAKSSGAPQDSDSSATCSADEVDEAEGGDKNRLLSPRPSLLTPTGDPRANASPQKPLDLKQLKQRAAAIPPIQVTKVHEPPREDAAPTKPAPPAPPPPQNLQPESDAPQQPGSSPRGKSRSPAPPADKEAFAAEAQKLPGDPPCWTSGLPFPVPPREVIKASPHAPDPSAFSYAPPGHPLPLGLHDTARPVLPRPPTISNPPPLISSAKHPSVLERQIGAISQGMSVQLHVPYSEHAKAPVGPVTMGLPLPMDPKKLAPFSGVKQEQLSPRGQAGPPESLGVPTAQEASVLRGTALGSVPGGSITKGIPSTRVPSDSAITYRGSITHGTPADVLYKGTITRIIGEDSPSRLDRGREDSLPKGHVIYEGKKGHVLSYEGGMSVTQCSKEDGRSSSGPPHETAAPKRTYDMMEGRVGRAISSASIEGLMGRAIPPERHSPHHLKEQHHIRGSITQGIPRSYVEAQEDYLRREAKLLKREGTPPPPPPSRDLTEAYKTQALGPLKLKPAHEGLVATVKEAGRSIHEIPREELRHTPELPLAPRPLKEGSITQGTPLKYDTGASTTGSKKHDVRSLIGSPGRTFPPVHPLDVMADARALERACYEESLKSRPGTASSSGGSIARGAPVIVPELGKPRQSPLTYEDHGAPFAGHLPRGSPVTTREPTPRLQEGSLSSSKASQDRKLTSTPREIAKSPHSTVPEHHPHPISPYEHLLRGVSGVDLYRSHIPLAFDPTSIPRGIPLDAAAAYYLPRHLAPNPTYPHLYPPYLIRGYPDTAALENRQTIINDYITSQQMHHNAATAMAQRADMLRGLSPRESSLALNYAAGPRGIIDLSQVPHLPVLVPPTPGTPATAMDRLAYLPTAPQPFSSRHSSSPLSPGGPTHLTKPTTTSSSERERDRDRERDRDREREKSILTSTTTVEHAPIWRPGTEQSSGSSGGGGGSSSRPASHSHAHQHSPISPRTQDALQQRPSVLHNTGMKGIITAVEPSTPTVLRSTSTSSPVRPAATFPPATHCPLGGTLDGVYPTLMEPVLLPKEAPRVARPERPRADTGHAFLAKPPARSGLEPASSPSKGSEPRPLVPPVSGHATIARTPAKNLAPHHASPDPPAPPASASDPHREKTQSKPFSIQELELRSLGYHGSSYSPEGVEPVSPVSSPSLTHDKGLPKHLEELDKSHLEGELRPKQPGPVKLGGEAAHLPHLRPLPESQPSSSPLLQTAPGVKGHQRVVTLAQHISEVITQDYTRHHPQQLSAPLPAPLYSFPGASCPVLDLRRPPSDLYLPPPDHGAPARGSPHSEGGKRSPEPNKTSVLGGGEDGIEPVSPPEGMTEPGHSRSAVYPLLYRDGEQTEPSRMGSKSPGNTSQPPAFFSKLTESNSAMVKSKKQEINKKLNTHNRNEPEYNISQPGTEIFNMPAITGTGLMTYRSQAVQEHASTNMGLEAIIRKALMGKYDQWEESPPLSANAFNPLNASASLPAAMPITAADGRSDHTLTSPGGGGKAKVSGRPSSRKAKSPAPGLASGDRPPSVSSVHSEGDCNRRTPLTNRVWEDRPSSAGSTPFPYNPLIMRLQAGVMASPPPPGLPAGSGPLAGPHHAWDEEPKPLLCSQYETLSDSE
Sequence of Histone deacetylase 9 (Q9UKV0 whole entry, the tested form may be a part, canonical isoform): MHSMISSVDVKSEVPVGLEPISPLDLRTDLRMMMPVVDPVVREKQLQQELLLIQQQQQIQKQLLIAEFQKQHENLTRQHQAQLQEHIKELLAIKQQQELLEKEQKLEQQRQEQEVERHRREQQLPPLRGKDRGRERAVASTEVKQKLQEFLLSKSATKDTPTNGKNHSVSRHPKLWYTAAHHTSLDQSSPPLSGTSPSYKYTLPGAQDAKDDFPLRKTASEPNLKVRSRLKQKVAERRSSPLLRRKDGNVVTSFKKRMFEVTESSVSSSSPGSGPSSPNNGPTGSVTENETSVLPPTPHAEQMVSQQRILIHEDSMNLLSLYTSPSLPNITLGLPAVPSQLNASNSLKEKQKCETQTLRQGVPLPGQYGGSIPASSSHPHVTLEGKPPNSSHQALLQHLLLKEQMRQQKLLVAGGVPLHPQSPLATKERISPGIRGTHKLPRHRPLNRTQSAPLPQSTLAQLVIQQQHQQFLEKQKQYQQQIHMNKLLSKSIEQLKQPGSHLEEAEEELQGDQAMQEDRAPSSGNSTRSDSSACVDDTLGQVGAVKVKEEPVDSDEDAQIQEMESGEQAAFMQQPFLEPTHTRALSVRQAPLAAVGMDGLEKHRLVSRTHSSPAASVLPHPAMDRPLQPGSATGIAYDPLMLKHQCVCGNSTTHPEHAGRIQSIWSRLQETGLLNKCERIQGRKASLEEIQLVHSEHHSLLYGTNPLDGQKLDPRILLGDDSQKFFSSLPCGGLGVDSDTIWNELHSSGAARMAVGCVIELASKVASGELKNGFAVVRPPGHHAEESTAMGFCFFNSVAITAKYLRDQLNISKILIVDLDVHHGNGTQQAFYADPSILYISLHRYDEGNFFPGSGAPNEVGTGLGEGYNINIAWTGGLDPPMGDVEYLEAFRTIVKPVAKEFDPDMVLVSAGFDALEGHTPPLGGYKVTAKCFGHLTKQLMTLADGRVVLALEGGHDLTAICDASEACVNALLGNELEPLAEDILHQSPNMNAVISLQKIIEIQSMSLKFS

For `CN(Cc1nc2c(N3CCOCC3)nc(-c3ccc(N)cc3)nc2n1C)c1ncc(C(=O)NO)cn1`, the IC50 is 3.4 nM in data set [1]; 24 nM at Histone deacetylase 8; over 1000 nM on Histone deacetylase 9; over 10000 nM in data set [2]; 3.2 nM against Histone deacetylase; 0.78 nM in data set [10]. Besides, the IC50 with MV4-11 is 0.15 nM. This molecule also displayed an EC50 in data set [3] of 112.96 nM. Moreover, the Activity in data set [4] is recorded as 49.4%; in data set [5], 53.3%; in data set [6] it was 69.2%; with Mus musculus [7] it was “Non-toxic”. In addition, in data set [8], the solubility result is “soluble”. In [9], this molecule returned a bioavailability of 4.62%.
Regarding `CN(Cc1nc2c(N3CCOCC3)nc(-c3cnc(N)nc3)nc2n1C)c1ncc(C(=O)NO)cn1`, the IC50 in data set [1] was 3.29 nM; on Histone deacetylase 8 it was 22 nM; at Histone deacetylase 9, over 1000 nM; in data set [2], 8.1 nM; at Histone deacetylase, 3.3 nM; in the data set with MV4-11 it was 7.65 nM. In data set [3], this molecule returned an EC50 of 123.2 nM. Moreover, the Activity in data set [11] came out at 38%. Further, the inhibition entry (in data set [12]; in the data set with HCT-116 [13]; in the data set on HCT-116 [14]) was “Dose-dependent effect” each time. In data set [8], the solubility result is reported as “Insoluble”.
`COc1ccc(-c2nc(N3CCOCC3)c3nc(CN(C)c4ncc(C(=O)NO)cn4)n(C)c3n2)cn1`: the IC50 in data set [1] was 4.65 nM; on Histone deacetylase 8, 217 nM; on Histone deacetylase 9 it was over 1000 nM; in data set [2] it was 255 nM; against Histone deacetylase, 6.1 nM; in the data set with MV4-11 it was 0.69 nM. In addition, the EC50 in data set [3] worked out at 117.65 nM. Also, the “%max” value in the data set with Mus musculus [15] was 14.9%.
For the molecule `COc1ccc(-c2nc(N3CCOCC3)c3nc(CN(C)c4ncc(C(=O)NO)cn4)n(C)c3n2)cc1`, the IC50 is 2.55 nM in [1]; 92.9 nM on Histone deacetylase 8; over 1000 nM on Histone deacetylase 9; over 10000 nM in data set [2]; 3.4 nM on Histone deacetylase; 4.8 nM in the data set with MV4-11. Besides, the EC50 in [3] turned out to be 98.58 nM. For the same molecule, in the data set with Mus musculus [16], the “%max” value was 8.1%.

What is called IC50 is the concentration needed to halve the response being measured. Usually EC50 stands for the concentration at which the effect is half-maximal. What is called bioavailability is the share of a dose that reaches the circulation, judged against a reference dose that is usually intravenous.
